Measured values from different studies.
Target: Citron Rho-interacting kinase (CIT, Homo sapiens, UniProt O14578)

O=C(Nc1c[nH]nc1C(=O)NC1CCNCC1)c1cc(F)cc(F)c1
remaining binding (binding; competition with immobilised ligand; 1 µM): 100%

O=C(NCc1ncc(C(F)(F)F)cc1Cl)c1ccc2c(c1)C1(CCS(=O)(=O)CC1)[C@@H](C1CC1)N2S(=O)(=O)c1ccc(F)cc1
remaining binding (cell-free assay; competition with immobilised ligand; 1 µM): 84%

COc1ccnn2ncc(-c3ccnc(N(C)C)n3)c12
remaining binding (binding; 1 µM): 95%

COc1ncc2cc3ccccc3nc2c1C#N
remaining binding (cell-free assay; competition with immobilised ligand; 5 µM): 40%

CNC(=O)c1ccc(Nc2ncc(C(F)(F)F)c(NCc3nccnc3N(C)S(C)(=O)=O)n2)cc1
remaining binding (cell-free assay; competition with immobilised ligand; 0.1 µM): 68%

F[C@@H]1CCN(c2nccc(-c3cnn4ncccc34)n2)C1
remaining binding (binding; 1 µM): 75%

O=C(c1ccc(Nc2ncc(Cl)c(-c3cc4ccccc4s3)n2)cc1)N1CCC(N2CCCC2)CC1
remaining binding (binding; competition with immobilised ligand; 1 µM): 30%

COc1cnc(Nc2cccc(S(N)(=O)=O)c2)nc1N1CCN(c2ccccc2)CC1
remaining binding (binding; competition with immobilised ligand; 1 µM): 100%

C[C@@H](c1cccc(C#N)c1)n1cc(Cl)cc(C(N)=O)c1=N
remaining binding (cell-free assay; competition with immobilised ligand; 1 µM): 100%

CNC(=O)[C@@H]1CC[C@@H](n2c(-c3ccc4cnccc4c3)nc3ccc(C(=O)NCc4cccc(C(N)=O)c4)cc32)C1
remaining binding (binding; competition with immobilised ligand; 1 µM): 100%

CCOC(=O)c1cc2cc(-c3cc(C(=O)NCc4ccc(C(=O)O)cc4)nn3C)ccc2[nH]1
remaining binding (cell-free assay; competition with immobilised ligand; 0.1 µM): 100%

O=C(NCCCN1CCOCC1)c1ccc(Nc2ncc(Cl)c(-c3ccc(Cl)s3)n2)cc1
remaining binding (binding; competition with immobilised ligand; 1 µM): 63%

Cc1cnn2ncc(-c3ccnc(N(C)C)n3)c2c1
remaining binding (binding; 1 µM): 82%

Nc1ncc2c(n1)-c1c([nH]c3ccc(C#CC4CC4)cc13)CCCC2
remaining binding (binding; competition with immobilised ligand; 1 µM): 88%

c1ccc(N2CCN(Cc3nc4ccccc4[nH]3)CC2)nc1
remaining binding (binding; competition with immobilised ligand; 1 µM): 88%

C[C@H]1CCN(c2nccc(-c3cnn4ncccc34)n2)C1
remaining binding (binding; 1 µM): 69%

COc1cccc(CNC(=O)c2nc3scc(COCc4ccc(C(=O)O)cc4)c3c(=O)[nH]2)c1
remaining binding (cell-free assay; competition with immobilised ligand; 1 µM): 100%

N[C@H]1CCN(c2nccc(-c3cnn4ncccc34)n2)C1
remaining binding (binding; 1 µM): 100%

O=C(c1ccc(Nc2nccc(-c3cc4ccccc4s3)n2)cc1)N1CCC(N2CCCC2)CC1
remaining binding (binding; competition with immobilised ligand; 1 µM): 57%
